Source: PubChem
This excerpt belongs to a sample that is enriched for hits.
L major viab – Leishmania major promastigote growth inhibition, primary screen | actives 9% (n = 200,000) | inhibition, % at 10 µM | AID 1063, 2008 | Leishmania major promastigotes, resazurin fluorescence viability; in the data active = inhibition above about 50%;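 note: promastigotes grown with compound for 44 hours at 28 °C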
T cruzi inh – inhibitors of intracellular T. cruzi growth, primary screen, luminescence, NIH3T3 host cells; T. cruzi beta-gal in NIH3T3, 90 h; inhibition, % (test concentration not listed); actives 1.4% (n = 300,000);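 active = mean inhibition across valid replicates above about 55%, limit read from the data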;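 note: signal also drops with host cell toxicity which is not excluded here; 0% = plate median of DMSO wells and 100% = zero luminescence signal; higher percent means less beta-gal luminescence so fewer parasites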
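compound dosing = single 50 nL compound addition per well in DMSO | material = NIH/3T3 host cells with β-galactosidase reporter T. cruzi | input = 5,000 host fibroblasts per well | timing = ≥90 h infection period, 3 h prior cell attachment | read-out basis = percent inhibition of parasite-derived β-gal signal | detection = GalScreen β-gal luminescence, detergent lysis, 60 min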
Dynein transport – inhibitors of GR-EGFP nuclear translocation, primary screen, dynein cargo transport inhibitor project, imaging, high-content, 3617.4 mouse cells; AID 1381, 2008; actives 0.47% (n = 220,000); test concentration mostly 20 µM; stimulated with dexamethasone, 1 µM; hits give low values; z-score, hits read low;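 active = plate z-score of nuclear minus cytoplasmic receptor signal below a set negative limit, without overly bright fluorescence or cell loss, cut at about -3.5 in these data, passing the limit was not always enough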;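 note: z-score of nuclear minus cytoplasmic ring GR-EGFP intensity difference per well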
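Schedule: 48 h induction, then 1 h compound, then 30 min agonist, 37 °C. Buffer or medium: tetracycline-free induction medium containing charcoal-stripped FBS. Reagent: 1.0 µM final dexamethasone stimulus. Evaluation: nuclear versus cytoplasmic GR-EGFP signal, averaged per well. Signal: high-content fluorescence imaging after fixation.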
UPR XBP1 act – activators of adaptive XBP1 UPR arm, primary screen, cell-based, CHO-XBP1 luciferase reporter, luminescence, uHTS; activation, % at 20 µM; actives 0.33% (n = 330,000); IRE1-XBP1 UPR activation; percent of tunicamycin response, DMSO as zero; AID 463104, 2010;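 active = versus positive control, 20 µM dose yields 30% or more activation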;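 note: 100% = tunicamycin at 10 µg/mL and 0% = DMSO only wells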
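Assay system: IRE1-XBP1 luciferase reporter CHO line. Input: 1000 cells/well. Buffer or medium: F12 with 10% serum. Doses: 20 µM, 1% DMSO. Times: overnight seeding at 37 °C, 6 h compound treatment at 37 °C. Technique: Steady-Glo luciferase glow luminescence, 10 min after reagent addition.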
CHOP inhibitor – inhibitors of CHOP promoter induction, primary screen, cell-based, unfolded protein response, luciferase reporter; CHO-K1 CHOP-promoter luciferase, tunicamycin-induced, 15-18 h; inhibition, % at 10 µM; actives 3.8% (n = 220,000); AID 2732, 2010;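 active = compounds that reduced the stress-induced luciferase reporter signal by more than about 70% of percent inhibition, limit read from the data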;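 note: 0% = tunicamycin plus vehicle and 100% = wells without tunicamycin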
UPR CHOP act – activators of apoptotic CHOP UPR arm, primary screen, cell-based, CHO-CHOP luciferase reporter, luminescence, uHTS | UPR activation; percent of tunicamycin response over DMSO baseline | activation, % at 10 µM | actives 0.34% (n = 330,000) | AID 449763, 2010;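 active = at 10 µM dose, activation of 40% or more, normalized to positive control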;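 note: 100% = tunicamycin at 10 µg/mL and 0% = DMSO alone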
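Test system: CHO-CHOP cells, stable luciferase reporter of PERK-eIF2a-CHOP signalling | Quantity: 500 CHO-CHOP cells per well | Buffer or medium: F12 plus 10% serum | Compound dosing: 10 µM single point, 0.5% DMSO | Schedule: 6 h compound treatment, 37 °C | Signal: Luciferase luminescence | Control set: Tunicamycin high control, DMSO low control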
An asterisk follows results filed as active; x = no result shown.

SMILES	L major viab	T cruzi inh	Dynein transport	UPR XBP1 act	CHOP inhibitor	UPR CHOP act
CC1(C)CC(=O)C2=C(C1)Nc1cc3c(cc1C2c1ccc2c(c1)OCO2)OCO3 (stereo unspecified)	99.5*	18.7	0.0125	1.8	22.6	1.3
Cc1cc(C)nc(-n2nc(C)c(Sc3ccc(F)cc3)c2N)n1	97.0*	58.1*	-0.14	x	-39.2	x
CCOc1ccc(N2C(=O)C(c3ccccc3)=C(c3nc4ccccc4s3)C2NC(C)=O)cc1 (stereo unspecified)	51.1*	30.0	-0.512	4.5	-1.5	0.2
Cc1nc(SCC(=O)NC(C)c2ccccc2)c2oc3ccccc3c2n1 (stereo unspecified)	6.1	11.4	0.16	2.8	6.0	-2.6
Cc1cccc(C)c1NC1=C(Cl)C(=O)OC1OC(C)C (stereo unspecified)	50.1*	3.8	-0.33	0.7	14.4	4.7
COC(=O)CC1C(=O)NCCN1C(=O)c1cc(OC)c(OC)cc1OC (stereo unspecified)	x	-3.0	x	-4.9	x	-1.7
COc1ccccc1NS(=O)(=O)c1cc(NC(=O)C2CC2)ccc1N1CCOCC1	87.7*	4.5	2.31	2.6	-7.1	-2.3
CCC(=O)N1N=C(c2ccccc2)CC1c1ccccc1 (stereo unspecified)	x	8.9	x	-1.9	x	-1.9
CC(=O)c1ccc(NC(=O)Nc2ccc(Cl)cc2)cc1	0.1	-1.0	-0.372	4.4	77.7*	4.3
COc1cc(/C=C/C(=O)c2c(O)ccc3c(C)cc(=O)oc23)ccc1O	99.4*	-32.1	-1.72	4.5	-38.0	32.7
CCOC(=O)Nc1ccc(Oc2ccccc2)cc1	-0.7	-17.5	-0.307	7.9	73.5*	2.1
CCN1CC(CN(C)Cc2nc(-c3ccc(C(F)(F)F)cc3)oc2C)CC1=O (stereo unspecified)	55.7*	59.0*	1.24	4.6	20.5	-2.2
Cc1cccc2cc(CN(Cc3cccs3)Cc3nnnn3Cc3ccccc3)c(=O)[nH]c12	40.1	63.2*	1.32	-1.4	33.7	-1.4
CCOc1cc(/C=N/NC(=O)COc2ccccc2C)ccc1OC(=O)c1cccs1	-3.2	6.0	0.752	-1.4	75.8*	0.0
CCn1cc(S(=O)(=O)N2CCc3ccccc3C2)cn1	x	-5.8	x	-3.8	x	-0.4
COc1cccc(/C=C/C(=O)OCC(=O)Nc2cccc(S(=O)(=O)NC3=NCCCCC3)c2)c1	x	x	x	-0.4	x	-0.1
CCN1CCN(C(=O)CSCc2nc(-c3ccc(OC)c(OC)c3)oc2C)CC1	-0.7	-11.1	-0.026	-3.7	-11.7	-0.5
Cc1cc(=O)[nH]c(-n2[nH]c3c(c2=O)CCCC3)n1	9.9	-21.7	0.0634	0.3	-24.7	-1.9
CC(=O)NNC(=O)c1csc(-c2csc(C)n2)n1	x	x	-0.576	-0.2	10.3	0.0
O=C(CNC(=O)c1ccc(S(=O)(=O)N2CCCC2)cc1)N/N=C/c1ccccc1Cl	94.1*	14.0	1.82	-0.5	42.5	-0.3
CC1CN(S(=O)(=O)c2ccc(C(=O)Nc3nnc(-c4ccc5c(c4)CCCC5)o3)cc2)CC(C)O1 (stereo unspecified)	98.7*	61.4*	2.95	-0.1	104.5*	5.3
COc1ccccc1Cn1c(-c2ccccc2OC)nc2ccccc21	98.4*	10.5	2.53	-2.0	5.9	-1.2
CCN(CCC(=O)Nc1ccc(Br)c(C)c1)Cc1ccccc1	92.0*	21.4	-0.137	-3.4	15.3	0.8
CCn1c2ccccc2c2cc(NC(=O)Cc3ccc(S(=O)(=O)N4CCOCC4)s3)ccc21	81.2*	69.1*	-0.804	0.8	3.7	1.3
CC1(NCC(O)COc2cccc3[nH]ccc23)CCC(C(C)(C)NC(=O)CBr)CC1 (stereo unspecified)	x	x	x	x	-10.8	x
SMILES	L major viab	T cruzi inh	Dynein transport	UPR XBP1 act	CHOP inhibitor	UPR CHOP act
O=C(NCCc1ccccc1)C1COc2ccccc2O1 (stereo unspecified)	x	-1.9	x	-0.2	x	2.2
Cc1ccc(NS(=O)(=O)c2ccc(NC(=O)c3cccc(NC(=O)C(C)C)c3)cc2)cc1	55.6*	-1.4	0.195	-10.8	11.9	0.0
Cc1ccc(C(=O)COC(=O)c2cccc(NC(=O)c3ccc([N+](=O)[O-])cc3[N+](=O)[O-])c2)cc1	91.6*	70.6*	0.601	-2.8	8.4	-0.4
O=C(NCC(c1ccco1)N1CCCC1)c1ccc(Cl)c(S(=O)(=O)N2CCc3ccccc32)c1 (stereo unspecified)	x	x	x	-3.6	x	4.3
CCCOC(=O)c1cc(-c2ccc(/C=C3/C(=O)N(C)C(=O)C(C#N)=C3C)o2)ccc1Cl	3.7	x	-3.68*	2.4	x	-0.8
CC(=O)c1ccc(S(=O)(=O)NCC(=O)N2CCN(C/C=C/c3ccccc3)CC2)cc1	x	x	x	0.1	x	-0.8
CC1(C)Cc2c(sc3nc(SCC(=O)NCc4ccco4)n(-c4ccccc4)c(=O)c23)CS1	52.8*	35.7	1.45	-3.2	29.0	-2.9
O=C(C1CCN(S(=O)(=O)c2cccc3cccnc23)CC1)N1CCN(c2ccc(Cl)cc2)CC1	51.9*	15.5	2.7	-2.2	x	6.0
Cc1cc(C)c(OCCN(C)Cc2ccccc2)c(Br)c1	11.6	57.3*	2.18	0.5	-10.0	0.6
CCN(C(=O)COC(=O)c1cc(OC)ccc1Br)C1CCS(=O)(=O)C1 (stereo unspecified)	x	x	x	-1.2	x	-1.6
NS(=O)(=O)c1cccc(NS(=O)(=O)c2ccc(/C=C/C(=O)O)cc2)c1	x	0.3	0.457	0.5	7.9	2.5
CCOc1ccc(-n2c(O)c(/C=N/NC(=O)C3COc4ccccc4O3)c3ccccc3c2=O)cc1 (stereo unspecified)	-11.0	5.6	-0.405	-2.8	2.6	-0.2
COc1ccc(C(=O)Nc2ccccc2)cc1NC(=O)c1ccc([N+](=O)[O-])cc1	x	60.9*	x	-1.9	x	-0.8
COC/C=C/C1=CC2=CC(=O)C(C)(OC(=O)c3cnc4ccccc4n3)C(=O)C2=CN1c1cccc(C#N)c1 (stereo unspecified)	x	-2.6	x	-0.6	x	-3.0
COc1ccc(N2CCN(C(=O)COC(=O)COc3cc(C)cc(C)c3)CC2)cc1	x	-2.1	x	-3.6	x	0.8
O=Cc1cn(CCOc2ccccc2)c2ccccc12	x	4.6	x	-0.5	x	3.2
O=C1CN(C(=O)c2ccccc2Br)C(c2ccc(F)cc2)c2cc(F)ccc2N1 (stereo unspecified)	x	-2.4	x	-4.5	x	1.6
CN(C)CCN(C(=O)c1cc(Cl)sc1Cl)c1nc2ccc(F)cc2s1	-4.4	56.1*	0.127	-0.7	-4.3	2.3
COCCNC(=O)CSc1nc2cc(OC)c(OC)cc2c(=O)n1Cc1ccc(OC)cc1	-1.2	-2.9	0.748	-1.0	13.7	-1.6
CN(C)CCCn1c2c(c(SCC(=O)Nc3cccc4ccccc34)nc1=O)CCC2	x	57.1*	x	-3.1	x	1.4
O=C(CCN1CCN(C/C=C/c2ccccc2)CC1)Nc1ccc(Cl)cc1	75.8*	49.6	-0.567	0.3	18.9	-0.4
COc1cc(/C=C/C(=O)c2ccc(NS(=O)(=O)c3ccc(C)cc3)cc2)cc(OC)c1O	82.5*	-19.3	-1.24	x	-198.4	x
CC(=O)Nc1nc(C)c(C(C)=O)s1	-0.5	9.4	-0.216	-0.6	-22.9	0.6
CC1(c2ccc3ccccc3c2)NC(=O)N(CC(=O)N2CCCC(C(F)(F)F)C2)C1=O (stereo unspecified)	x	x	x	0.2	x	-0.7
